# In the library only some 4% were active in any assay of this set; here they are far more common.
# GPR7 antag = GPR7 receptor antagonists, primary screen, cell-based, fluorescence, single concentration. Neuropeptides B/W receptor type 1 (Homo sapiens), P48145. 1.1% of 290,000 active. AID 1861, 2009. inhibition, % at 4.4 µM. GPR7-expressing cells, fluorescence antagonist assay; in the data active = inhibition above about 16%, passing the limit was not always enough;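 note: cells stimulated with the agonist NPW; 0% = agonist with vehicle and 100% = vehicle without agonist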
# DAGLB inhibitor = DAGLB lipase inhibitors, primary screen, biochemical, fluorescence, HTS; Diacylglycerol lipase-beta (Homo sapiens), Q8NCG7; HEK293T DAGLB membrane lysate, EnzChek fluorogenic substrate; inhibition, % at 5.17 µM; 0.059% of 340,000 active; AID 504411, 2011; in the data active = inhibition above about 34%;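 note: 0% = enzyme with vehicle and 100% = wells lacking enzyme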
# MPTP block = mitochondrial permeability transition pore inhibitors, primary screen, biochemical, isolated mouse mitochondria, absorbance. Ca2+ swelling absorbance, 30 min. 1.4% of 360,000 active. AID 602449, 2012. inhibition, % at 10 µM;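 active = inhibition of 50% or more, scaled per plate between neutral and stimulator controls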;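 note: 0% = DMSO wells given calcium and 100% = 1 mM EGTA wells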
# TAAR1 antagonist = human TAAR1 antagonists, primary screen, Fluo-8 calcium fluorescence, CHO RD-HGA16 cells; AID 624466, 2012; 1.5% of 360,000 active; inhibition, % at 3 µM; antagonist;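 active = inhibition above a per-plate cutoff, the mean inhibition of test compounds on that plate plus 3 SD, cut at about 49% in these data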;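 note: 0% = DMSO plus EC80 beta-PEA response and 100% = DMSO alone without agonist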
# Target sequence (Q96RJ0 whole entry, looked up): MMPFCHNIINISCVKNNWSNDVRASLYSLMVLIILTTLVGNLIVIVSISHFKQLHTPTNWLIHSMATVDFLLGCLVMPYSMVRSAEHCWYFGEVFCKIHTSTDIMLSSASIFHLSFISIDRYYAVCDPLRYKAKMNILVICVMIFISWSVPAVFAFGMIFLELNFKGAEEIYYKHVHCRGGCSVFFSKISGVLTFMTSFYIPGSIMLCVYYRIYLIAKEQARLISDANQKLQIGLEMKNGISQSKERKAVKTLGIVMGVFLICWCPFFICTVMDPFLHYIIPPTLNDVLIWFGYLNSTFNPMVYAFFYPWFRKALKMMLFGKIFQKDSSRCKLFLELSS
#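 Test system: CHO RD-HGA16 cells bearing hTAAR1 | Reagent: β-PEA, EC80 | Compound dosing: 3 µM, single point | Schedule: Dye loading 75 min at 37 °C, then 30 min room temperature | Signal: Calcium fluorescence with Fluo-8 | Evaluation: Percent inhibition of PEA-evoked calcium signal, max/basal emission ratio | Control set: DMSO-only wells and EC80 β-PEA-stimulated wells | Repeats: Singlicate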
# TAAR1 agonist = human TAAR1 agonists, primary screen, Fluo-8 calcium fluorescence, CHO RD-HGA16 cells; 0.99% of 360,000 active; activation, % at 3 µM; AID 624467, 2012; vehicle wells 0%, saturating PEA agonist 100%;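 active = activation above the mean activation of all test compounds in the run plus 3 SD, cut at about 38% in these data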
#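 Test system: RD-HGA16 (CHO) cells co-expressing Gα16 and hTAAR1; dosing: one-point dosing at 3 µM (nominal); timing: 17-24 h seeding, 75 min 37 °C dye, 30 min RT; signal: kinetic Fluo-8 calcium fluorescence; read-out basis: % activation relative to PEA EC100 response; controls: DMSO and PEA EC100; replicates: n 1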
# * = called active by the depositor; . = no result given.
SMILES,GPR7 antag,DAGLB inhibitor,MPTP block,TAAR1 antagonist,TAAR1 agonist
COC(=O)C1=C(C)N(Cc2ccccc2C(F)(F)F)C(=NCc2cc(OC)c(OC)c(OC)c2)NC1c1cccc(C(F)(F)F)c1 (centres undefined),.,.,.,-12,7
Cc1ccc(-c2nc(=S)c3c(n2Cc2ccco2)CCCC3)cc1,17,-19,3,6,3
COC(=O)N1C[C@H](O)[C@H](O)C[C@@H]1c1ccccc1Br,.,.,.,8,1
O=C(COC(=O)c1c2c(nc3ccccc13)CCCC2)Nc1ccc2c(c1)OCO2,11,-5,-3,54*,8
CCCn1ncc(CN2CCC(C(=O)Nc3cccc(-c4cccc(F)c4)c3)CC2)c1C,11,-3,0,7,19
Cc1cnc(C=O)c2cccc([N+](=O)[O-])c12,.,0,1,-5,9
C=CC[C@@H](CC(=O)N(CCO)Cc1ccccc1)C(=O)N[C@@H](COC(=O)[C@@H](CC=C)CC(=O)OC(C)(C)C)Cc1c[nH]c2ccccc12,.,-6,2,55*,14
CCOC(=O)N1CCN(C2OC(=O)c3ccccc32)CC1 (centres undefined),-14,2,-1,-6,38*
O=C(O)C1CCCCC1C(=O)NCCc1ccncc1 (centres undefined),-15,2,-2,-2,22
O=C(/C=C/c1cccs1)NC(=S)NNC(=O)Cc1cccs1,-6,2,-3,26,67*
O=C(Nc1ccc(Cl)c(S(=O)(=O)N2CCOCC2)c1)c1ccccn1,-3,-3,-1,20,8
O=C1N/C(=N\S(=O)(=O)c2ccccc2)S/C1=C\c1cc([N+](=O)[O-])ccc1O,16,7,0,54*,37
c1ccc2c(c1)OCCOCCOc1ccccc1OCCOCCO2,4,-1,1,53*,18
Cn1c(=O)cc(Nc2ccccc2)[nH]c1=O,2,-1,0,-8,18
CC(=O)Nc1ccc(CNc2nc(NCc3cccs3)nc3ccsc23)cc1,.,.,0,49*,36
CCC1(c2ccc(F)cc2)NC(=O)N(CC(=O)N2CCc3ccccc32)C1=O (centres undefined),.,3,-1,24,68*
C=CCN1C(=O)/C(=C/c2ccc(O)c(OC)c2)S/C1=N/c1nccs1,-10,-17,-9,60*,32
CCOC1=C2CN(S(=O)(=O)c3ccc(C)cc3)[C@@H](c3ccccc3)C[C@H]2[C@H]2C(=O)N(c3ccccc3)C(=O)[C@H]2C1,.,.,0,6,1
O=C(CSc1nn(-c2ccccc2)c(=S)s1)Nn1cnnc1,4,-1,1,-13,11
O=C(CN1C(=O)NC(CCc2ccccc2)C1=O)NC1CC1 (centres undefined),24*,2,-1,6,3
CCCOc1ccc(CCc2n[nH]c(=S)n2Cc2ccccc2)cc1,-4,-5,6,51*,0
COc1ccc(Nc2nc3ccccc3nc2NS(=O)(=O)c2cccs2)c(OC)c1,-13,6,37,1,3
Cc1ccccc1C(=O)Nc1cccc(NC(=S)NC(=O)c2cccs2)c1,-8,-5,-6,-11,4
COc1ccc(-c2coc3c(C(=O)Nc4cc(OC)c(OC)c(OC)c4)cccc23)c(C)c1,.,.,16,63*,1
Nc1c(C(=O)NCc2ccccc2)nnn1Cc1ccc(F)cc1,10,2,0,6,41*
SMILES,GPR7 antag,DAGLB inhibitor,MPTP block,TAAR1 antagonist,TAAR1 agonist
O=S(=O)(c1ccccc1)N1CCN(Cc2c(O)ccc3ccccc23)CC1,.,-2,-1,51*,7
CC(=O)C1=C(C)NC(SCC(=O)c2ccc(F)cc2)=C(C#N)C1c1ccco1 (centres undefined),-3,-9,3,51*,8
Cc1ccc(C)c(-n2sc3ccc(F)cc3c2=O)c1,.,6,2,51*,45*
CCCCOc1ccc(CSc2nnc(C)n2N)cc1[N+](=O)[O-],-10,4,1,12,2
Cc1cccc2c1N(CCOc1ccccc1Cl)C(=O)C2=O,14,5,-2,6,0
O=P(CCCCCCCCCP(=O)(c1ccccc1)c1ccccc1)(c1ccccc1)c1ccccc1,-3,2,2,90*,33
CCCCCc1c(-c2ccc(OC)cc2)ncn1CCc1ccccc1OC,.,.,45,61*,14
Cc1c(C(=O)Nc2ccccc2)sc2nc(-c3ccccc3)cn12,5,-5,4,51*,23
CCCNC(=O)C1(C)CCCN(Cc2cc(-c3ccccc3)nn2C)C1 (centres undefined),.,.,0,-27,2
COCCN(CCOC)C(=S)Nc1cc(S(=O)(=O)N(C)C)ccc1C,-3,2,-5,-2,0
O=C(COc1ccc([N+](=O)[O-])cc1)Nc1ccc2c(c1)CCC2,.,-8,2,6,21
O=C1C(Cl)=C(Nc2ccc(O)cc2)C(=O)c2ccccc21,38*,13,9,56*,-3
CCOc1ccc(-c2nc(CSCC(=O)N3CCN(c4cccc(OC)c4)CC3)c(C)o2)cc1,1,-4,2,51*,5
COc1c(C(=O)Nc2ccc(Cc3ccncc3)cc2)ccc2ccccc12,5,-3,38,55*,11
COc1cccc(CNS(=O)(=O)c2cc(Br)ccc2Br)c1OC,.,.,.,-3,2
O=C(c1ccc(COc2ccccc2Br)o1)N1CCCCCC1,4,-4,0,-14,12
C#CCN(C(=O)C1CCC(=O)N(CCc2cccc(F)c2)C1)C1CCCCC1 (centres undefined),.,-1,-2,-6,3
COc1ccc(-c2noc(-c3ccccc3C(=O)Nc3cccnc3)n2)cc1,14*,-2,0,15,9
Cc1ccc(S(=O)(=O)N2C3CCCCC3O[C@H]2CC(=O)c2cccs2)cc1 (some centres undefined),.,.,0,-31,3
CCOC(=O)c1c(CSC(=N)N)n(-c2ccc(Br)cc2)c2cc(Br)c(OC(C)=O)cc12,6,-2,-2,-10,26
COc1ccccc1CNC(=O)C1(C)CCN1C(=O)C1(c2ccccc2)CC1 (centres undefined),.,.,1,-7,0

# Compound activity from PubChem BioAssay.
